Experimental data published in article PMC3799977 (Toxicology and applied pharmacology, 2012).

Key:
[1] = molecular target: T1, mouse RORα (Mus musculus, UniProt P51448); assay: CHO-K1 cell-based RORα reporter gene assay; conditions: for RORα inverse agonistic activity (in words): Fig. 2A; for RIC20 (20% relative inhibitory concentration), RORα assay: inverse agonistic activity, CHO-K1 cells, 24 hr; for ROR activity (RORα): data not shown
T1 sequence (P51448 1-467 isoform P51448-2): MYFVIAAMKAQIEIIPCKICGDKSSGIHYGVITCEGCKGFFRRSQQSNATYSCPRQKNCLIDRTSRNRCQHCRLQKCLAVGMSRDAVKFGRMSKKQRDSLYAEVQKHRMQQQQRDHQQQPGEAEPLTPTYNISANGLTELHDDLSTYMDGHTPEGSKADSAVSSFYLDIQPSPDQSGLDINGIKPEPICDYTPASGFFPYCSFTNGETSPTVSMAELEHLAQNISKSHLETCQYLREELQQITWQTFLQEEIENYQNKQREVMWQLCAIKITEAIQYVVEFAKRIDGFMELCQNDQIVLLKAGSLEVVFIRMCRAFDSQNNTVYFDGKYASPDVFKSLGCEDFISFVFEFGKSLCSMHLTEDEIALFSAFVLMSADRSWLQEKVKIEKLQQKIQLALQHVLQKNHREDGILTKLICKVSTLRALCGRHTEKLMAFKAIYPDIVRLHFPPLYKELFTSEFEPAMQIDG

[2] = test system: CHO-K1 cells; assay: Cytotoxicity check by β-galactosidase activity in the reporter gene assays; assay type: cell-based, Chinese hamster; conditions: highest dose (30 μM)
[3] = test system: IL-17A mRNA expression in mouse T lymphoma EL4 cells; assay: IL-17A mRNA expression in EL4 cells; assay type: cell-based; conditions: 6 h; for IL-17 gene expression, dose dependence: PMA/ionomycin-stimulated EL4 cells, 1, 3, 10 or 30 μM; for IL-17 mRNA expression, real-time PCR: highest dose 30 μM
Outline: (§1)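 EL4 cells were plated at 2 × 10^6 cells/ml in RPMI-1640 with 10% FBS. Next day they were stimulated with PMA (5 ng/ml) plus ionomycin (1 μM) and given vehicle or 1, 3, 10 or 30 μM test compound at 37°C for 6 h. TRIzol RNA was reverse-transcribed and TaqMan real-time PCR run, normalized to β-actin. Results were expressed relative to stimulated vehicle (=1), mean ± SD, three experiments.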

[4] = test system: IL-17A mRNA expression in EL4/shNC cells; assay: IL-17A mRNA expression in control shRNA EL4/shNC cells; assay type: cell-based, mouse; conditions: 10 μM, PMA/ionomycin
[5] = test system: IL-17A mRNA expression in EL4/shRorac cells; assay: IL-17A mRNA expression in RORα/γ-knockdown EL4/shRorac cells; assay type: cell-based, mouse; conditions: 10 μM, PMA/ionomycin, RORα/γ double knockdown
Outline: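 EL4/shRorac, a stable RORα/RORγ double-knockdown clone, was made by electroporating a GFP/Neo U6 vector carrying Rora and Rorc shRNAs, then selecting in G418. EL4/shNC (nonsilencing shRNA) served as control. Cells received 10 μM test compound with or without PMA/ionomycin. IL-17 mRNA was measured by real-time RT-PCR, normalized to β-actin, and expressed relative to stimulated vehicle-treated EL4/shNC (=1). Mean ± SD, three experiments.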

[6] = molecular target: T2, mouse RORγ (Mus musculus, UniProt P51450); assay: CHO-K1 cell-based RORγ reporter gene assay; conditions: for RIC20 (20% relative inhibitory concentration), RORγ assay: inverse agonistic activity, CHO-K1 cells, 24 hr; for ROR activity (RORγ): data not shown
T2 sequence (P51450 1-516): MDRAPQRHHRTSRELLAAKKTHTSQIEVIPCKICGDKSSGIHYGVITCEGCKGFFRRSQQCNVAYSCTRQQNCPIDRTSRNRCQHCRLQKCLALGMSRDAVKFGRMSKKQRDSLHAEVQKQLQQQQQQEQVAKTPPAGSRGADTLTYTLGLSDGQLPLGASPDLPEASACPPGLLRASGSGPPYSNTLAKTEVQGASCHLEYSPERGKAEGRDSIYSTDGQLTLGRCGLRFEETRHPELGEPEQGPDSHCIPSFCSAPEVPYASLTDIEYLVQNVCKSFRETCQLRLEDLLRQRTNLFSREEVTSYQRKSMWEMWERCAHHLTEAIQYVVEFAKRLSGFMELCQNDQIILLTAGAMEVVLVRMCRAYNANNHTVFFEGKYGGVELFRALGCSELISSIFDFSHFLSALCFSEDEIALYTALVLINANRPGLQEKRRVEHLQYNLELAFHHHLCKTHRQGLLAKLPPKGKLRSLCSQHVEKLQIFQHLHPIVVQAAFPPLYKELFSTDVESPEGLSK

[7] = test system: RORγ mRNA expression in EL4 cells; assay: RORγ mRNA expression in PMA/ionomycin-stimulated EL4 cells; assay type: cell-based, mouse; conditions: 6 h
[8] = test system: RORα mRNA expression in EL4 cells; assay: RORα mRNA expression in PMA/ionomycin-stimulated EL4 cells; assay type: cell-based, mouse; conditions: 6 h
Outline: as §1

[9] = molecular target: RORα; conditions: read-out: Ki, binding to RORα; ref Kumar et al. (2010); cited from earlier work
[10] = PMA/ionomycin-stimulated EL4 cells, 10 μM
[11] = PMA/ionomycin-stimulated EL4 cells

Row | SMILES | RORα inverse agonistic activity (in words) [1] | RIC20 (20% relative inhibitory concentration), RORα assay [1] [µM] | IL-17A mRNA expression, real-time PCR [3, 10] | IL-17 gene expression, dose dependence [3] | RIC20 (20% relative inhibitory concentration), RORγ assay [6] [µM] | ROR activity (RORα) [1] | ROR activity (RORγ) [6] | also measured
1 | Clc1ccc(CSC(Cn2cncn2)=Nc2ccc(Cl)cc2Cl)cc1 [Imibenconazole] | weak RORα inverse agonists | 10 | strongly suppressed IL-17A mRNA expression | inhibit IL-17 gene expression in a dose-dependent manner | 3.3 | – | – | cytotoxic effects based on β-galactosidase activity [2]: except for the highest dose (30 μM); IL-17A mRNA expression in EL4/shNC cells [4]: showed inhibitory effects on IL-17A mRNA expression; IL-17 mRNA expression in EL4/shRorac cells [5]: also suppressed IL-17 mRNA expression
2 | CCCC1COC(Cn2cncn2)(c2ccc(Cl)cc2Cl)O1 (stereo not drawn) [propiconazole] | – | – | – | – | – | inactive | inactive | –
3 | CCCCC(O)(Cn1cncn1)c1ccc(Cl)cc1Cl (stereo not drawn) [Hexaconazole] | weak RORα inverse agonists | 21 | significantly inhibited | inhibit IL-17 gene expression in a dose-dependent manner | 3.2 | – | – | –
4 | O=S(=O)(c1ccccc1)N(CC(F)(F)F)c1ccc(C(O)(C(F)(F)F)C(F)(F)F)cc1 [T0901317, N-(2,2,2-trifluoroethyl)-N-[4-(2,2,2-trifluoro-1-hydroxy-1-trifluoromethyl-ethyl)-phenyl]-benzene sulfonamide, reference compound] | weak RORα inverse agonists | – | – | – | – | – | – | RORα agonistic activity ([1]; CHO cell-based reporter gene assay): didn’t show any RORα/γ agonistic activity; cytotoxic effects based on β-galactosidase activity [2]: except for the highest dose (30 μM); RORγ mRNA expression [7]: did not affect; RORα mRNA expression [8]: did not affect; IL-17A mRNA expression, qualitative RT-PCR ([3]; PMA/ionomycin-stimulated EL4 cells, 0.1, 1, 10 μM, Fig. 4A): inhibited IL-17A mRNA expression in a dose-dependent manner; IL-17A mRNA expression, real-time PCR ([3]; PMA/ionomycin-stimulated EL4 cells, 0.1, 1, and 10 μM): significantly inhibited IL-17A mRNA expression; IL-17A gene expression in non-stimulated EL4 cells ([3]; no PMA/ionomycin stimulation, qualitative RT-PCR): neither T0901317 nor the vehicle induced the expression of IL-17A gene; Ki [9]: […]; IL-17A mRNA expression in EL4/shNC cells [4]: showed inhibitory effects on IL-17A mRNA expression; IL-17 mRNA expression in EL4/shRorac cells [5]: also suppressed IL-17 mRNA expression
5 | C=CCOC(Cn1ccnc1)c1ccc(Cl)cc1Cl (stereo not drawn) [Imazalil] | did not show almost any inverse agonistic activity | > 30 | – | inhibit IL-17 gene expression in a dose-dependent manner | 29 | – | – | IL-17 mRNA expression, real-time PCR [3, 11]: significantly suppressed IL-17 mRNAs
6 | CC(C)(C)C(=O)C(Oc1ccc(Cl)cc1)n1cncn1 (stereo not drawn) [triadimefon] | – | – | – | – | – | inactive | inactive | –
7 | CCCN(CCOc1c(Cl)cc(Cl)cc1Cl)C(=O)n1ccnc1 [prochloraz] | – | – | – | – | – | inactive | inactive | –
8 | CC(C)(C)C(O)C(Oc1ccc(-c2ccccc2)cc1)n1cncn1 (stereo not drawn) [bitertanol] | – | – | – | – | – | inactive | inactive | –
9 | CCCOC/C(=N\c1ccc(Cl)cc1C(F)(F)F)n1ccnc1 [Triflumizole] | weak RORα inverse agonists | – | significantly inhibited | inhibit IL-17 gene expression in a dose-dependent manner | – | – | – | –
10 | FC(F)C(F)(F)OCC(Cn1cncn1)c1ccc(Cl)cc1Cl (stereo not drawn) [Tetraconazole] | did not show almost any inverse agonistic activity | > 30 | – | inhibit IL-17 gene expression in a dose-dependent manner | 15 | – | – | IL-17 mRNA expression, real-time PCR [3, 11]: significantly suppressed IL-17 mRNAs
